{
  "source": "ChEMBL document CHEMBL2375264",
  "about": "“Potent naphthoquinones against antimony-sensitive and -resistant Leishmania parasites: synthesis of novel α- and nor-α-lapachone-based 1,2,3-triazoles by copper-catalyzed azide-alkyne cycloaddition” (Eur J Med Chem, 2013)",
  "key": {"[1]": {"assay": "Selectivity index, ratio of CC50 for Swiss mouse peritoneal macrophages to IC50 for antimony-resistant Leishmania infantum MCAN/BR/2002/BH400 promastigote", "type": "functional", "outline": "(§1)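 SI = CC50/IC50. CC50 comes from Swiss mouse peritoneal macrophages, harvested by lavage with cold RPMI-1640 lacking FBS. Cells seeded at 4.0 × 10⁶/mL, allowed to adhere 1 h, then washed free of non-adherent cells. Viability read by MTT (5 mg/mL stock, 4 h).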"}, "[2]": {"assay": "Cytotoxicity against Swiss mouse peritoneal macrophages after 24 hrs by MTT assay", "type": "cell-based, Peritoneal macrophage cell", "outline": "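Macrophages from peritoneal lavage of Swiss mice with cold FBS-free RPMI-1640. Cells seeded at 4.0 × 10⁶/mL, adhered 1 h, non-adherent cells washed off. Compounds were DMSO stocks diluted in medium over a concentration range, final DMSO ≤0.2%. Viability read by MTT (5 mg/mL solution, 4 h further incubation). CC50 taken as the 50% cytotoxic concentration.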"}, "[3]": {"tested_on": "Leishmania infantum", "assay": "Ratio of potassium antimonyl tartrate IC50 to compound IC50 for antimony-sensitive Leishmania infantum MCAN/BR/2002/BH400 promastigote infected in Swiss mouse peritoneal macrophages", "type": "functional"}, "[4]": {"tested_on": "Leishmania amazonensis", "assay": "Antileishmanial activity against antimony-resistant Leishmania amazonensis MHOM/BR/1989/BA199 promastigote infected in Swiss mouse peritoneal macrophages after 72 hrs", "type": "functional, organism-based", "details": "MHOM/BR/1989/BA199, 72 h", "outline": "(§2)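 Promastigotes of Sb(III)-sensitive and -resistant lines (resistant to Sb(III) up to 2700), maintained at 25 °C, pH 7.0, in α-MEM with 10% heat-inactivated FBS, kanamycin, ampicillin, L-glutamine, hemin and biopterin. Drugs dissolved in DMSO, diluted in α-MEM across a concentration range, final DMSO ≤0.2%.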"}, "[5]": {"tested_on": "Leishmania infantum", "assay": "Antileishmanial activity against antimony-sensitive Leishmania infantum MCAN/BR/2002/BH400 promastigote infected in Swiss mouse peritoneal macrophages after 72 hrs", "type": "functional, organism-based", "details": "MCAN/BR/2002/BH400, 72 h", "outline": "as §2"}, "[6]": {"assay": "Selectivity index, ratio of CC50 for Swiss mouse peritoneal macrophages to IC50 for antimony-sensitive Leishmania amazonensis MHOM/BR/1989/BA199 promastigote", "type": "functional", "outline": "(§3)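 SI = CC50 / IC50. CC50 is from Swiss mouse peritoneal macrophages, read by MTT after lavage and 1 h adherence. […] Promastigotes grown in α-MEM with 10% heat-inactivated FBS, hemin and biopterin, pH 7.0, 25 °C. DMSO ≤0.2% final. Triplicate.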"}, "[7]": {"assay": "Selectivity index, ratio of CC50 for Swiss mouse peritoneal macrophages to IC50 for antimony-resistant Leishmania amazonensis MHOM/BR/1989/BA199 promastigote", "type": "functional", "outline": "as §1"}, "[8]": {"tested_on": "Leishmania infantum", "assay": "Antileishmanial activity against antimony-resistant Leishmania infantum MCAN/BR/2002/BH400 promastigote infected in Swiss mouse peritoneal macrophages after 72 hrs", "type": "functional, organism-based", "details": "MCAN/BR/2002/BH400, 72 h", "outline": "as §2"}, "[9]": {"tested_on": "Leishmania amazonensis", "assay": "Ratio of potassium antimonyl tartrate IC50 to compound IC50 for antimony-sensitive Leishmania amazonensis MHOM/BR/1989/BA199 promastigote infected in Swiss mouse peritoneal macrophages", "type": "functional"}, "[10]": {"assay": "Selectivity index, ratio of CC50 for Swiss mouse peritoneal macrophages to IC50 for antimony-sensitive Leishmania infantum MCAN/BR/2002/BH400 promastigote", "type": "functional", "outline": "as §3"}, "[11]": {"tested_on": "Leishmania amazonensis", "assay": "Antileishmanial activity against antimony-sensitive Leishmania amazonensis MHOM/BR/1989/BA199 promastigote infected in Swiss mouse peritoneal macrophages after 72 hrs", "type": "functional, organism-based", "details": "MHOM/BR/1989/BA199, 72 h", "outline": "as §2"}},
  "note": "pIC50: −log10 of the molar value.",
  "data": [
    {"smiles": "O=C1C=C(n2cc(CN3C(=O)c4ccccc4C3=O)nn2)C(=O)c2ccccc21", "values": [
      {"measurement": "Ratio CC50/IC50", "setting": "[1]", "value": 0.64},
      {"measurement": "CC50 at 24 h", "setting": "[2]", "value": 5.39, "unit": "µM"},
      {"measurement": "Ratio IC50", "setting": "[3]", "value": 2},
      {"measurement": "pIC50", "setting": "[4]", "value": 4.40},
      {"measurement": "pIC50", "setting": "[5]", "value": 4.38},
      {"measurement": "Ratio CC50/IC50", "setting": "[6]", "value": 0.11},
      {"measurement": "Ratio CC50/IC50", "setting": "[7]", "value": 0.13},
      {"measurement": "pIC50", "setting": "[8]", "value": 5.07},
      {"measurement": "Ratio IC50", "setting": "[9]", "value": 2.2},
      {"measurement": "Ratio CC50/IC50", "setting": "[10]", "value": 0.13},
      {"measurement": "pIC50", "setting": "[11]", "value": 4.30}
    ]},
    {"smiles": "O=C1C=C(n2cc(CO)nn2)C(=O)c2ccccc21", "values": [
      {"measurement": "Ratio CC50/IC50", "setting": "[1]", "value": 1.64},
      {"measurement": "CC50 at 24 h", "setting": "[2]", "value": 9.51, "unit": "µM"},
      {"measurement": "Ratio IC50", "setting": "[3]", "value": 2},
      {"measurement": "pIC50", "setting": "[4]", "value": 4.67},
      {"measurement": "pIC50", "setting": "[5]", "value": 4.41},
      {"measurement": "Ratio CC50/IC50", "setting": "[6]", "value": 0.4},
      {"measurement": "Ratio CC50/IC50", "setting": "[7]", "value": 0.45},
      {"measurement": "pIC50", "setting": "[8]", "value": 5.24},
      {"measurement": "Ratio IC50", "setting": "[9]", "value": 2.2},
      {"measurement": "Ratio CC50/IC50", "setting": "[10]", "value": 0.24},
      {"measurement": "pIC50", "setting": "[11]", "value": 4.62}
    ]},
    {"smiles": "CC1(C)OC2=C(C(=O)C(=O)c3ccccc32)C1n1cc(-c2ccc(F)cc2)nn1", "note": "(centres undefined)", "values": [
      {"measurement": "Ratio CC50/IC50", "setting": "[1]", "value": 0.72},
      {"measurement": "CC50 at 24 h", "setting": "[2]", "value": 3.52, "unit": "µM"},
      {"measurement": "Ratio IC50", "setting": "[3]", "value": 15.5},
      {"measurement": "pIC50", "setting": "[4]", "value": 5.36},
      {"measurement": "pIC50", "setting": "[5]", "value": 5.36},
      {"measurement": "Ratio CC50/IC50", "setting": "[6]", "value": 0.75},
      {"measurement": "Ratio CC50/IC50", "setting": "[7]", "value": 0.8},
      {"measurement": "pIC50", "setting": "[8]", "value": 5.31},
      {"measurement": "Ratio IC50", "setting": "[9]", "value": 23},
      {"measurement": "Ratio CC50/IC50", "setting": "[10]", "value": 0.81},
      {"measurement": "pIC50", "setting": "[11]", "value": 5.33}
    ]},
    {"smiles": "Cc1ccc(-c2cn(C3=CC(=O)c4ccccc4C3=O)nn2)cc1", "values": [
      {"measurement": "Ratio CC50/IC50", "setting": "[1]", "value": 1.12},
      {"measurement": "CC50 at 24 h", "setting": "[2]", "value": 15.2, "unit": "µM"},
      {"measurement": "Ratio IC50", "setting": "[3]", "value": 2},
      {"measurement": "pIC50", "setting": "[4]", "value": 4.86},
      {"measurement": "pIC50", "setting": "[5]", "value": 5.06},
      {"measurement": "Ratio CC50/IC50", "setting": "[6]", "value": 0.71},
      {"measurement": "Ratio CC50/IC50", "setting": "[7]", "value": 1.1},
      {"measurement": "pIC50", "setting": "[8]", "value": 4.87},
      {"measurement": "Ratio IC50", "setting": "[9]", "value": 2.2},
      {"measurement": "Ratio CC50/IC50", "setting": "[10]", "value": 1.72},
      {"measurement": "pIC50", "setting": "[11]", "value": 4.67}
    ]}
  ]
}
